In ChEMBL document CHEMBL1148694, “Calcitriol derivatives with two different side-chains at C-20. Part 4: further chain modifications that alter VDR-dependent monocytic differentiation potency in human leukemia cells” (2007):
The source made the active and inactive calls. No cut-off for these calls is given here.

How the values were obtained:
[1] = Induction of differentiation in human HL60-G cells assessed as CD11b expression; type: functional
How it was run: (§1)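 HL60-G33 cells in RPMI 1640 with 10% bovine calf serum at 37 °C, 5% CO2, given compounds in fresh medium (ethanol vehicle); 1,25D at 0.1, 1 and 10 nM. 1×10^6 cells washed twice in PBS, stained on ice for 45 min with MO1-FITC (CD11b) and MY4-RD1 (CD14), then washed. Flow cytometry with acquisition set on isotype controls.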

[2] = Induction of differentiation in human HL60-G cells assessed as CD14 expression; type: functional; how it was run: as §1
[3] = Induction of differentiation in human HL60-G cells assessed as CD11b expression relative to 1-alpha,25-dihydroxyvitamin D3; type: functional; how it was run: as §1
HL60-G = assay: (§2) Induction of CYP24 mRNA expression in human HL60-G cells at 1 nM after 12 hrs relative to 1-alpha,25-dihydroxyvitamin D3; type: functional
How it was run: (§3)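 HL60-G33 cells exposed to 1 nM compound for 12 h. Total RNA from 5×10^6 cells was DNase-treated, and 1 μg was reverse transcribed with MuLV RT and oligo-d(T). CYP24 transcript measured by SYBR green real-time PCR on a LightCycler with ARP0 as internal control. Values normalized to 1,25D treatment.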

[4] = Induction of differentiation in human HL60-G cells assessed as CD14 expression relative to 1-alpha,25-dihydroxyvitamin D3; type: functional; how it was run: as §1
[5] = as §2; type: functional; how it was run: as §3
[6] = Cell cycle arrest in HL60-G cells assessed as accumulation at G1 phase after 48 to 72 hrs; type: functional, cell-based; details: Homo sapiens
How it was run: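 HL60-G33 cells in RPMI 1640 with 10% bovine calf serum, 37 °C, 5% CO2, given compounds in fresh medium (ethanol vehicle) for 48 and 72 h over increasing concentrations. 1×10^6 cells fixed in 75% ethanol at -20 °C overnight, treated with RNase A 100 U/mL at 37 °C for 1 h, stained with propidium iodide 10 μg/mL. Flow cytometry; G1/S ratio.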

HL60-40AF = assay: Induction of differentiation in 1-alpha,25-dihydroxyvitamin D3 resistant human HL60-40AF cells; type: functional, cell-based
How it was run: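 Differentiation-resistant HL60-40AF subclone adapted to grow in 1,25D, cultured in RPMI 1640 with 10% bovine calf serum. Compounds given in fresh medium with ethanol vehicle; 1,25D at 10 and 100 nM. 1×10^6 cells washed in PBS, stained on ice for 45 min with MY4-RD1 (CD14) and MO1-FITC (CD11b). Read by flow cytometry, gated on isotype controls.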

C=C1/C(=C\C=C2/CCC[C@@]3(C)C2CC[C@@H]3[C@]2(CCCC(C)(C)O)C[C@H]2CCC(C)(C)O)C[C@@H](O)C[C@@H]1O (stereo partly specified)
ED20 [1]: 19.75 nM | ED20 [2]: 9.97 nM | Activity [3]: 0.06 | Activity (HL60-G): inactive

CC(C)(O)CCC[C@@]1([C@H]2CCC3/C(=C/C=C4C[C@@H](O)C[C@H](O)C4)CCC[C@@]32C)C[C@H]1CCC(C)(C)O (stereo partly specified)
ED20 [1]: 98.75 nM | ED20 [2]: 66.03 nM | Activity [3]: 0.01 | Activity [4]: 0.009

C=C1/C(=C\C=C2/CCC[C@@]3(C)C2CC[C@@H]3[C@]2(CC#CC(O)(C(F)(F)F)C(F)(F)F)C[C@H]2CCC(C)(C)O)C[C@@H](O)C[C@@H]1O (stereo partly specified)
ED20 [1]: 0.52 nM | ED20 [2]: 0.24 nM | Activity [3]: 2.31 | Activity [4]: 2.38 | Fold change [5]: 30 | Activity [6]: Active | Activity (HL60-40AF): Active

CC(C)(O)CC[C@@H]1C[C@@]1(CC#CC(O)(C(F)(F)F)C(F)(F)F)[C@H]1CCC2/C(=C/C=C3C[C@@H](O)C[C@H](O)C3)CCC[C@@]21C (stereo partly specified)
ED20 [1]: 1.17 nM | ED20 [2]: 0.46 nM | Activity [3]: 1.03 | Activity [4]: 1.24 | Fold change [5]: 2.5 | Activity (HL60-40AF): Active

C=C1/C(=C\C=C2/CCC[C@@]3(C)C2CC[C@@H]3[C@H](C)CCCC(C)(C)O)C[C@@H](O)C[C@H]1O (stereo partly specified)
ED20 [1]: 1.2 nM | ED20 [2]: 0.57 nM

C=C1/C(=C\C=C2/CCC[C@@]3(C)C2CC[C@@H]3[C@]2(CCCC(C)(C)O)C[C@H]2CCC(C)(C)O)C[C@@H](O)C[C@H]1F (stereo partly specified)
ED20 [2]: >500 nM | Activity [3]: <0.002 | Activity [4]: <0.001
